Assay results taken from ChEMBL document CHEMBL3271979, “Inhibition of solid tumors by nitrosoureas. 1. Lewis lung carcinoma” (1977).
The source made the active and inactive calls. The rule behind the calls is not given here.

How the values were obtained:
[1] = test system: Mus musculus; experiment: Antitumor activity against mouse advanced Lewis lung carcinoma allografted in ip dosed BDF1 mouse assessed as disease cure administered as single dose on day 6 or 7 post-tumor implantation; assay type: functional, organism-based
In short: (§1)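 BDF1 mice (C57Blk/6 × DBA/2) implanted sc by trocar with Lewis lung tumor fragments of about 40 mg, taken only from bacteriologically sterile donor tumors. Mice bearing tumors of about 400 mg (day 6-7) were selected. Each received a single ip dose on day 7, at or below the LD10 in normal mice. Groups were of 10 mice. Tumor weight was taken from calipers as w = ab²/2, measured at least twice weekly. Matched non-tumor mice served as toxicity controls.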

[2] = Antitumor activity against mouse advanced Lewis lung carcinoma allografted in ip dosed BDF1 mouse assessed as increase in host lifespan administered as single dose on day 6 or 7 post-tumor implantation; assay type: functional
In short: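 Advanced Lewis lung model: about 40 mg fragments implanted sc by trocar into BDF1 mice, and mice with tumors of about 400 mg (day 6-7) selected. Tumor weight from calipers, w = ab²/2. Agent given as one ip dose in distilled water or physiological saline. Nontumor-bearing mice received matching doses as toxicity controls.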

[3] = Antitumor activity against mouse early Lewis lung carcinoma allografted in BDF1 mouse assessed as time delay in tumor growth at 26 mg/kg, ip administered as single dose on 1 or 2 days post-tumor implantation; assay type: functional; conditions: route intraperitoneal
In short: (§2)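 BDF1 mice (C57Blk/6 × DBA/2) implanted sc by trocar with ~40 mg Lewis lung tumor fragments from bacteriologically sterile donors. A single ip dose was given on day 1 or 2, as a solution or suspension in water or saline with suspending agent, at ≤0.5 ml. Tumors were measured by caliper at least twice weekly, with weight = ab²/2. Delay was taken as the days for the tumor to reach 1 g.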

[4] = Antitumor activity against mouse early Lewis lung carcinoma allografted in BDF1 mouse assessed as time delay in tumor growth at 34 mg/kg, ip administered as single dose on 1 or 2 days post-tumor implantation; assay type: functional; conditions: route intraperitoneal; in short: as §2
[5] = Antitumor activity against mouse early Lewis lung carcinoma allografted in ip dosed BDF1 mouse assessed as disease cure administered as single dose on 1 or 2 days post-tumor implantation measured for 80 days post-drug treatment; assay type: functional
In short: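 BDF1 mice implanted sc by trocar with ~40 mg Lewis lung fragments from sterile donor tumors. A single ip dose was given on day 1 or 2 after implant, in water or saline vehicle. Cures were scored in animals observed for at least 80 days after treatment. Drug-toxicity controls were matched non-tumor-bearing mice monitored for body weight and deaths.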

[6] = Antitumor activity against mouse early Lewis lung carcinoma allografted in BDF1 mouse assessed as increase in host life span at 26 mg/kg, ip administered as single dose on 1 or 2 days post-tumor implantation; assay type: functional; conditions: route intraperitoneal
In short: (§3)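 BDF1 mice (C57Blk/6 × DBA/2) implanted sc by trocar with ~40 mg Lewis lung tumor fragments from bacteriologically sterile donor tumors. Single ip dose on day 1 or 2, as a solution or suspension in water (CMC or gum acacia) or saline (HPC or Tween 80). Read-out is […]. Same-dose toxicity controls were run in nontumor-bearing mice.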

[7] = Antitumor activity against mouse early Lewis lung carcinoma allografted in BDF1 mouse assessed as increase in host life span at 34 mg/kg, ip administered as single dose on 1 or 2 days post-tumor implantation; assay type: functional; conditions: route intraperitoneal; in short: as §3
[8] = Antitumor activity against mouse advanced Lewis lung carcinoma allografted in BDF1 mouse assessed as increase in host life span at 26 mg/kg, ip administered as single dose on 7th day post-tumor implantation; assay type: functional; conditions: route intraperitoneal
In short: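 BDF1 mice (C57Blk/6 × DBA/2) implanted sc by trocar with about 40 mg Lewis lung tumor fragments from bacteriologically sterile donors. Advanced-disease groups held tumors of about 400 mg by day 6-7, sized by caliper (w = ab²/2). Single ip injection on day 7, in water or saline vehicle, at or below the LD10 in normal mice. Tumors measured at least twice weekly.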

[9] = Ratio of ED50 for antitumor activity against mouse L1210 cells allografted in ip dosed mouse to LD10 for mouse
[10] = test system: Mus musculus; experiment: Antitumor activity against mouse advanced Lewis lung carcinoma allografted in ip dosed BDF1 mouse assessed as complete regression of established tumor administered as single dose on day 6 or 7 post-tumor implantation; assay type: functional, organism-based; in short: as §1
[11] = Antitumor activity against mouse early Lewis lung carcinoma allografted in BDF1 mouse assessed as time delay in tumor growth at 113 mg/kg, ip administered as single dose on 1 or 2 days post-tumor implantation; assay type: functional; conditions: route intraperitoneal
In short: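 Sc trocar implants of about 40 mg Lewis lung fragments in BDF1 mice. A single ip injection was given on day 1 or 2, in water or physiological saline, at ≤0.5 ml. Tumor size came from caliper length and width as w = ab²/2, measured at least twice weekly. Growth delay is the extra days taken to reach 1 g, compared with untreated controls.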

[12] = Antitumor activity against mouse early Lewis lung carcinoma allografted in BDF1 mouse assessed as increase in host life span at 113 mg/kg, ip administered as single dose on 1 or 2 days post-tumor implantation; assay type: functional; conditions: route intraperitoneal
In short: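 Early disease: BDF1 mice carrying sc trocar implants of about 40 mg Lewis lung fragments. One ip dose given on day 1 or 2 after implant, in distilled water or saline, at ≤0.5 ml. Endpoints were % increase in life-span of dying animals and delay in days for the primary tumor to reach 1 g. Untreated controls served as reference.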

[13] = Antitumor activity against mouse early Lewis lung carcinoma allografted in BDF1 mouse assessed as time delay in tumor growth at 50 mg/kg, ip administered as single dose on 1 or 2 days post-tumor implantation; assay type: functional; conditions: route intraperitoneal; in short: as §2
[14] = Antitumor activity against mouse early Lewis lung carcinoma allografted in BDF1 mouse assessed as increase in host life span at 50 mg/kg, ip administered as single dose on 1 or 2 days post-tumor implantation; assay type: functional; conditions: route intraperitoneal; in short: as §3
[15] = Antitumor activity against mouse early Lewis lung carcinoma allografted in BDF1 mouse assessed as increase in host life span at 20 mg/kg, ip administered as single dose on 1 or 2 days post-tumor implantation; assay type: functional; conditions: route intraperitoneal; in short: as §3
[16] = Antitumor activity against mouse early Lewis lung carcinoma allografted in BDF1 mouse assessed as time delay in tumor growth at 30 mg/kg, ip administered as single dose on 1 or 2 days post-tumor implantation; assay type: functional; conditions: route intraperitoneal; in short: as §2
[17] = Antitumor activity against mouse early Lewis lung carcinoma allografted in BDF1 mouse assessed as time delay in tumor growth at 20 mg/kg, ip administered as single dose on 1 or 2 days post-tumor implantation; assay type: functional; conditions: route intraperitoneal; in short: as §2
[18] = Antitumor activity against mouse early Lewis lung carcinoma allografted in BDF1 mouse assessed as increase in host life span at 30 mg/kg, ip administered as single dose on 1 or 2 days post-tumor implantation; assay type: functional; conditions: route intraperitoneal; in short: as §3

## O=NN(CCCl)C(=O)N[C@H]1CC[C@H](CC(=O)O)CC1
[1]
  Activity: inactive
[2]
  ILS: >25%
[3]
  Time: 10 days
[4]
  Time: 11 days
[5]
  Activity: >50%
[6]
  ILS at 26 mg/kg: 34%
[7]
  ILS at 34 mg/kg: 23%
[8]
  ILS at 26 mg/kg: 24%
[9]
  Ratio: 0.3
[10]
  inhibition: inactive

## C[C@@H]1CCC[C@@H](NC(=O)N(CCCl)N=O)C1 (relative stereo)
[2]
  ILS: <25%
[11]
  Time: 6.1 days
[12]
  ILS at 113 mg/kg: 50%
[13]
  Time: 4 days
[5]
  Activity: 10%
[9]
  Ratio: 0.4
[14]
  ILS at 50 mg/kg: 47%
[10]
  inhibition: inactive

## C[C@H]1SC[C@@H](NC(=O)N(CCCl)N=O)CS1
[2]
  ILS: <25%
[15]
  ILS at 20 mg/kg: 0%
[5]
  Activity: 10%
[16]
  Time: 18 days
[9]
  Ratio: 0.4
[17]
  Time: 8.1 days
[18]
  ILS at 30 mg/kg: 42%
[10]
  inhibition: inactive
